# Reference: ChEMBL document CHEMBL1949537, “Structure-activity studies on the anti-proliferation activity of ajoene analogues in WHCO1 oesophageal cancer cells” (Eur J Med Chem, 2012)
# Calls of active or inactive are those of the source. The rule behind the calls is not given here.
# Assays:
# [1] = test system: WHCO1; assay: Growth inhibition of human WHCO1 cells at 34 uM after 6 days by Roche xCelligence method; type: functional, cell-based
# Summary of the method: (§1)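 Real-time impedance (xCelligence) of WHCO1 cells seeded at 5000/well. Compound added 24 h after plating in 0.1% DMSO at 34, 100 or 113 µM; DMSO-only controls. Growth then tracked continuously for a further six days. Each curve is the average of three replicates.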
# [2] = Antiproliferative activity against human WHCO1 cells after 48 hrs by MTT assay; type: functional, cell-based; details: WHCO1, 48 h
# Summary of the method: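 WHCO1 cells (oesophageal SCC line) kept in DMEM with 10% FBS, no antibiotics, 37 °C, 5% CO2. Seeded 2 × 10^3 cells/well, dosed next day at 0.5–200 µM in 0.1% DMSO final; DMSO-only controls. After 48 h, MTT added for 4 h, then SLS/HCl overnight, A595 read. IC50 from variable-slope sigmoidal fit; mean ± SD of three independent determinations.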
# [3] = Induction of cell cycle arrest in human WHCO1 cells assessed as G0/G1 phase cells at 10 uM after 16 hrs by flow cytometry (reference value: 29.2 +/- 5.2%); type: functional
# [4] = test system: WHCO1; assay: Growth inhibition of human WHCO1 cells at 100 uM after 6 days by Roche xCelligence method; type: functional, cell-based; summary of the method: as §1
# [5] = test system: WHCO1; assay: Induction of apoptosis in human WHCO1 cells at 10 uM after 16 hrs by Roche cell death ELISA method; type: functional, cell-based
# Summary of the method: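 Quadruplicate wells of 5 × 10^3 WHCO1 cells dosed next day at 10 µM in 0.1% DMSO for 16 h; DMSO-only controls. Cytoplasmic fraction assayed for histone-associated DNA fragments by sandwich ELISA (anti-histone-biotin/anti-DNA-POD, 2 h at room temperature, ABTS 15 min). Absorbance read at 405 and 495 nm.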
# [6] = Induction of cell cycle arrest in human WHCO1 cells assessed as G2/M phase cells at 10 uM after 16 hrs by flow cytometry (reference value: 25.5 +/- 3.7%); type: functional
# [7] = Ratio of Z-ajeone IC50 to compound IC50 for human WHCO1 cells; type: functional
# [8] = Induction of cell cycle arrest in human WHCO1 cells assessed as S phase cells at 10 uM after 16 hrs by flow cytometry (reference value: 45.3 +/- 1.9%); type: functional
# [9] = test system: WHCO1; assay: Growth inhibition of human WHCO1 cells at 10 uM up to 5 days by Roche xCelligence method; type: functional, cell-based
# Summary of the method: (§2)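 xCelligence impedance monitoring of WHCO1 growth: 2500 cells/well, treated 24 h after plating with 10 µM compound in 0.1% DMSO. DMSO-only controls. Growth followed continuously as impedance; the system records for up to seven days.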
# [10] = Induction of apoptosis in human WHCO1 cells assessed as caspase 3 activation using Ac-DEVD-AFC as substrate at 25 uM after 24 hrs by fluorimetry relative to control; type: functional
# Summary of the method: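 WHCO1 cells (1.8 × 10^6) seeded in triplicate and dosed next day at 25 µM with 0.1% DMSO for 24 h. Controls received medium or 0.1% DMSO. Lysates captured on anti-caspase-3 coated wells for 1 h at 37 °C, then fluorogenic substrate added. Fluorescence (ex 390/em 505 nm) read at 0 and 120 min at 37 °C; activity is the ΔFU.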
# [11] = test system: WHCO1; assay: Growth inhibition of human WHCO1 cells at 113 uM after 6 days by Roche xCelligence method; type: functional, cell-based; summary of the method: as §1
# [12] = test system: WHCO1; assay: Growth inhibition of human WHCO1 cells at 10 uM up to 2 days by Roche xCelligence method; type: functional, cell-based; details: in the assay text read “up to 5 days” for “up to 2 days”; summary of the method: as §2
Compound,IC50 [2] [µM],further results
COc1ccc(CSSCCC[S+]([O-])Cc2ccc(OC)cc2)cc1 (stereo not drawn),16,growth inhibition (GI) [1]: Active
C=CCSSC=CC[S+]([O-])Cc1ccc(OC)cc1 (mixture of isomers),7.4,
COc1ccc(CSSC=CC[S+]([O-])Cc2ccc(OC)cc2)cc1 (stereo not drawn),2.1,Activity [3]: 8.03%; growth inhibition (GI) [4]: Active; Activity [5]: Active; Activity [6]: 78.6%; Ratio IC50 [7]: 12; Activity [8]: 13.5%; growth inhibition (GI) [9]: Active; fold change (FC) [10]: 3
COc1ccc(CSCC=CSSCc2ccc(OC)cc2)cc1,0.7,Activity [3]: 9.73%; Activity [5]: Active; Activity [6]: 74.4%; growth inhibition (GI) [1]: Active; Activity [8]: 15.9%
COc1ccc(CSC=CCSCc2ccc(OC)cc2)cc1,> 200,growth inhibition (GI) [11]: inactive
C=CCSSC=CC[S+]([O-])C(C)(C)C (mixture of isomers),23,
C=CCSS/C=C\C[S+]([O-])CCC (stereo not drawn),23,
C=CCSS/C=C\C[S+]([O-])CCCN1C(=O)c2ccccc2C1=O (stereo not drawn),33,
C=CCSS/C=C/C[S+]([O-])CCCO (stereo not drawn),27,
C=CCSS/C=C/C[S+]([O-])CCCOCc1ccc(OC)cc1 (stereo not drawn),18,
C=CCSSC=CC[S+]([O-])Cc1ccccc1 (mixture of isomers),8.9,
C=CCSS/C=C/C[S+]([O-])CCC (stereo not drawn),37,
COc1ccc(C[S+]([O-])CC=CSSCc2ccc(F)cc2)cc1 (mixture of isomers),16,
C=CCSS/C=C\C[S+]([O-])CCCOCc1ccc(OC)cc1 (stereo not drawn),21,
COc1ccc(CS/C=C/C[S+]([O-])Cc2ccc(OC)cc2)cc1 (stereo not drawn),> 200,Activity [3]: 21.5%; Activity [6]: 11.4%; growth inhibition (GI) [1]: inactive; Activity [8]: 67%
C=CCSS/C=C/C[S+]([O-])CC=C (stereo not drawn) [AJOENE],39,growth inhibition (GI) [12]: inactive
CCC[S+]([O-])C/C=C/SSC (stereo not drawn),28,
C=CCSS/C=C\C[S+]([O-])CC=C (stereo not drawn) [(Z)-Ajoene],25,growth inhibition (GI) [12]: inactive
COc1ccc(CSCCCSSCc2ccc(OC)cc2)cc1,> 200,growth inhibition (GI) [11]: inactive
C=CCSS/C=C\C[S+]([O-])CCCO (stereo not drawn),38,
COc1ccc(C[S+]([O-])CC=CSSCc2ccccc2)cc1 (mixture of isomers),3.1,
CCCSS/C=C\C[S+]([O-])CCC (stereo not drawn),18,
CCCSS/C=C/C[S+]([O-])CCC (stereo not drawn),24,
C=CCSS/C=C/C[S+]([O-])CCCN1C(=O)c2ccccc2C1=O (stereo not drawn),68,
COc1ccc(CS/C=C\C[S+]([O-])Cc2ccc(OC)cc2)cc1 (stereo not drawn),> 200,Activity [3]: 19.5%; Activity [6]: 17.4%; growth inhibition (GI) [1]: inactive; Activity [8]: 63.1%
CCC[S+]([O-])C/C=C\SSC (stereo not drawn),26,
O=c1[nH]cc(F)c(=O)[nH]1 [FLUOROURACIL],7.9,
